Measurements of several laboratories.
Protocols differ between the studies behind these lines.
CYP2C19: Cytochrome P450 2C19 (CYP2C19, Homo sapiens, UniProt P33261)
ERBB2: Receptor tyrosine-protein kinase erbB-2 (ERBB2, Homo sapiens, UniProt P04626)
60 kDa heat shock protein, mitochondrial: 60 kDa heat shock protein, mitochondrial (Homo sapiens, UniProt P10809)
SLC22A11: Solute carrier family 22 member 11 (SLC22A11, Homo sapiens, UniProt Q9NSA0)

SMILES | target | test | test system | setting | measurement | result
Cn1nc2c(=O)n(C3CC3)cnc2c1[C@](O)(c1cnc(C(F)(F)F)c(Cl)c1)C(F)(F)F | CYP2C19 | enzyme activity, inhibitor | human, liver microsomes | pH 7.4 | IC50 | > 20 µM
CNC(=O)c1ccc(Nc2ncc(C(F)(F)F)c(NCc3nccnc3N(C)S(C)(=O)=O)n2)cc1 | cGMP-dependent 3',5'-cyclic phosphodiesterase (PDE2A, Homo sapiens, UniProt O00408) | enzyme activity, inhibitor |  |  | IC50 | 3.8 µM
COc1ccc2[nH]c(C(=O)Nc3nc(CC(=O)O)cs3)cc2c1 | ERBB2 | enzyme activity, inhibitor |  |  | IC50 | 1.77 µM
Cn1nc2c(=O)n(C3CC3)ncc2c1[C@](O)(c1cnc(C(F)(F)F)c(Cl)c1)C(F)(F)F | CYP2C19 | enzyme activity, inhibitor | human, liver microsomes | pH 7.4 | IC50 | > 20 µM
O=C1CC[C@H](N2Cc3cc(N4CCN(CC5CCN(c6ccc([C@@H]7c8ccc(O)cc8CC[C@@H]7c7ccccc7)cc6)CC5)CC4)ccc3C2=O)C(=O)N1 | Androgen receptor (AR, Homo sapiens, UniProt P10275) | ligand displacement, radioligand |  |  | IC50 | 0.1 µM
Cn1ncc2c(Cl)c(C(=O)NCc3ccccc3)cnc21 | 60 kDa heat shock protein, mitochondrial | ATPase activity, inhibitor |  |  | IC50 | > 250 µM
Nc1ncnc2c1ncn2[C@@H]1O[C@H](CO)[C@@H](O)[C@H]1O | SLC22A11 | transporter uptake, inhibitor, radiometric |  | oocytes | IC50 | > 2000 µM
Cn1cncc1[C@@](N)(c1ccc(Cl)cc1)c1ccc2c(c1)c(-c1cccc(Cl)c1)cc(=O)n2C | CYP2C19 | enzyme activity, inhibitor | human, liver microsomes |  | Ki | 0.75 µM
O=C1CCc2ccccc2O1 | Carbonic anhydrase 2 (CA2, Homo sapiens, UniProt P00918) | enzyme activity, inhibitor, stopped-flow |  |  | Ki | 48.5 µM
Cn1c(=O)c2c(ncn2C)n(C)c1=O | SLC22A11 | transporter uptake, inhibitor, radiometric |  | oocytes | IC50 | 575 µM
O=C1c2cccc3c2[C@H](CCC3)CN1[C@@H]1CN2CCC1CC2 | 5-hydroxytryptamine receptor 3A (HTR3A, Homo sapiens, UniProt P46098) | ligand displacement, radioligand |  |  | Ki | 0.000246 µM
CC(C)(C)OC(=O)N1CCN(Cc2ccn(Cc3ccc(Cl)cc3)c(=O)c2O)CC1 | Lysine-specific demethylase 3B (KDM3B, Homo sapiens, UniProt Q7LBC6) | enzyme activity, inhibitor, AlphaScreen |  |  | IC50 | 4.79 µM
O=C(O)Cc1csc(NC(=O)c2cc3ccccc3[nH]2)n1 | ERBB2 | enzyme activity, inhibitor |  |  | IC50 | 0.618 µM
Cc1nn(C)c2ncc(C(=O)NCC3CC(Br)=NO3)c(Cl)c12 (stereo not drawn) | 60 kDa heat shock protein, mitochondrial | ATPase activity, inhibitor |  |  | IC50 | > 250 µM
COC(=O)Nc1nc2ccc(C(=O)c3ccccc3)cc2[nH]1 | Tyrosine-protein kinase ABL1 (ABL1, Homo sapiens, UniProt P00519) | enzyme activity, inhibitor, mobility shift |  |  | IC50 | 1.78 µM
